{"source": "ChEMBL document CHEMBL1125740", "about": "“Heterocyclic quinones. 17. A new in vivo active antineoplastic drug: 6,7-bis(1-aziridinyl)-4-[[3-(N,N-dimethylamino)propyl]amino]-5,8- quinazolinedione” (J Med Chem, 1991)", "key": {"B16 [1]": {"tested_on": "B16", "assay": "Compound was evaluated in vivo for antitumor activity against B16 melanoma after injecting the compound intravenously for percent T/C (value in parentheses indicates the day of evaluation)", "format": "functional, Mus musculus", "in_short": "(§1)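 30-60 mg tumor fragments implanted sc by trocar on day 0 into C57Bl/6-derived hosts (B16) or C3H/He-derived hosts (16/C). Drug given iv on days 6, 9 and 13 (B16) or 6, 9 and 12 (16/C), 10 mice per group. Tumors measured by caliper. T/C % taken from median tumor burden of treated vs control groups on day 15 (B16) or day 14 (16/C). Body weight change per mouse recorded at nadir.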"}, "B16 [2]": {"tested_on": "B16", "assay": "Compound was evaluated in vivo for antitumor activity against B16 melanoma 2 after injecting the compound intravenously for total dose.", "format": "functional, Mus musculus"}, "B16 [3]": {"tested_on": "B16", "assay": "Compound was evaluated in vivo for antitumor activity against […] B16 melanoma 1 after injecting the compound intravenously for optimal dose", "format": "functional, Mus musculus"}, "L1210 [4]": {"tested_on": "L1210", "assay": "Compound was evaluated in vivo for antitumor activity after intraperitoneal administration against L1210(935) for mortality range at an optimal dose of 0.4 mg/kg/injection at 1-4 day schedule.", "format": "functional, Mus musculus", "in_short": "(§2)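 L1210 leukemia, maintained in DBA/2 mice, was given ip as 10⁵ cells on day 0 to F1 hybrid or strain-of-origin mice over 18 g, in groups of 8. Dosing was ip from day 1, and mortality was checked daily. Median day of death counts dying mice only. %ILS = 100×(treated − control median day of death)/control median. Tumor-free survivors were counted on day 60. Weight change is g/mouse at nadir.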"}, "L1210 [5]": {"tested_on": "L1210", "assay": "Compound was evaluated in vivo for antitumor activity after intraperitoneal administration against L1210(935) for median day of death at an optimal dose of 0.125 mg/kg/injection at 1,4,7,11day schedule.", "format": "functional, Mus musculus", "in_short": "as §2"}, "L1210 [6]": {"tested_on": "L1210", "assay": "Compound was evaluated in vivo for antitumor activity after intraperitoneal administration against L1210(935) for median day of death at an optimal dose of 0.4 mg/kg/injection at 1-4 day schedule.", "format": "functional, Mus musculus", "in_short": "as §2"}, "L1210 [7]": {"tested_on": "L1210", "assay": "Compound was evaluated in vivo for antitumor activity after intraperitoneal administration against L1210(935)for change in body weight at an optimal dose of 0.125 mg/kg/injection at 1,4,7,11day schedule.", "format": "functional, Mus musculus", "in_short": "as §2"}, "L1210 [8]": {"tested_on": "L1210", "assay": "Compound was evaluated in vivo for antitumor activity after intraperitoneal administration against L1210(935)for change in body weight at an optimal dose of 0.1 mg/kg/injection at 1-4 day schedule.", "format": "functional, Mus musculus", "in_short": "as §2"}, "L1210 [9]": {"tested_on": "L1210", "assay": "Compound was evaluated in vivo for antitumor activity after intraperitoneal administration against L1210(935)for change in body weight at an optimal dose of 0.2 mg/kg/injection at 1-4 day schedule.", "format": "functional, Mus musculus", "in_short": "as §2"}, "L1210 [10]": {"tested_on": "L1210", "assay": "Compound was evaluated in vivo for antitumor activity after intraperitoneal administration against L1210(935) for median day of death at an optimal dose of 1 mg/kg/injection at 1 day schedule.", "format": "functional, Mus musculus", "in_short": "as §2"}, "L1210 [11]": {"tested_on": "L1210", "assay": "Compound was evaluated in vivo for antitumor activity after intraperitoneal administration against L1210(935) for total dose at an optimal dose of 0.1 mg/kg/injection at 1-4 day schedule.", "format": "functional, Mus musculus", "in_short": "as §2"}, "[12]": {"assay": "Compound was evaluated in vivo for antitumor activity against Lewis Lung cercinoma after injecting the compound intravenously for median tumor burden", "format": "functional, Mus musculus", "in_short": "(§3)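 Lewis lung carcinoma: 10^6 cells implanted im into C57Bl/6-derived hosts. Drug given iv on days 5, 9 and 13, 10 mice per group. Median tumor burden and weight nadir recorded. Survivors were killed on day 19, and their lungs were fixed in Fekete solution so that macroscopic metastases could be counted.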"}, "L1210 [13]": {"tested_on": "L1210", "assay": "Compound was evaluated in vivo for antitumor activity after intraperitoneal administration against L1210(935) for tumor free survivors at an optimal dose of 0.125 mg/kg/injection at 1,4,7,11 day schedule.", "format": "functional, Mus musculus", "in_short": "as §2"}, "L1210 [14]": {"tested_on": "L1210", "assay": "Compound was evaluated in vivo for antitumor activity after intraperitoneal administration against L1210(935)for % increase in life span at an optimal dose of 0.5 mg/kg/injection at 1,4,7,11day schedule.", "format": "functional", "details": "Mus musculus, L1210, ip", "in_short": "as §2"}, "L1210 [15]": {"tested_on": "L1210", "assay": "Compound was evaluated in vivo for antitumor activity after intraperitoneal administration against L1210(935)for % increase in life span at an optimal dose of 0.5 mg/kg/injection at 1 day schedule.", "format": "functional", "details": "Mus musculus, L1210, ip, 24 h", "in_short": "as §2"}, "[16]": {"assay": "Compound was evaluated in vivo for antitumor activity against Lewis Lung cercinoma after injecting the compound intravenously for toxicity related death.", "format": "functional, Mus musculus", "in_short": "as §3"}, "P388 [17]": {"tested_on": "P388", "assay": "Compound was evaluated in vivo for antitumor activity after intraperitoneal administration against P388/L-PAM(12) for mortality range at an optimal dose of 0.75 mg/kg/injection", "format": "functional, Mus musculus"}, "P388 [18]": {"tested_on": "P388", "assay": "Compound was evaluated in vivo for antitumor activity after intraperitoneal administration against P388/L-PAM(14) for mortality range at an optimal dose of 0.1 mg/kg/injection at 1,2,3,4 day schedule.", "format": "functional, Mus musculus"}, "P388 [19]": {"tested_on": "P388", "assay": "Compound was evaluated in vivo for antitumor activity after intraperitoneal administration against P388/L-PAM(12) for % increase in life span at an optimal dose of 0.75 mg/kg/injection", "format": "functional", "details": "Mus musculus, P388, ip"}, "P388 [20]": {"tested_on": "P388", "assay": "Compound was evaluated in vivo for antitumor activity after intraperitoneal administration against P388/L-PAM(14) for mortality range at an optimal dose of 0.2 mg/kg/injection at 1,2,3,4 day schedule.", "format": "functional, Mus musculus"}, "P388 [21]": {"tested_on": "P388", "assay": "Compound was evaluated in vivo for antitumor activity after intraperitoneal administration against P388/L-PAM(14) for total dose at an optimal dose of 0.25 mg/kg/injection at 1,4,7,11 day schedule.", "format": "functional, Mus musculus"}, "P388 [22]": {"tested_on": "P388", "assay": "Compound was evaluated in vivo for antitumor activity after intraperitoneal administration against P388/L-PAM(14) for change in body weight at an optimal dose of 0.25 mg/kg/injection at 1,4,7,11 day schedule.", "format": "functional, Mus musculus"}, "P388 [23]": {"tested_on": "P388", "assay": "Compound was evaluated in vivo for antitumor activity after intraperitoneal administration against P388/L-PAM(14) for change in body weight at an optimal dose of 0.4 mg/kg/injection at 1,2,3,4 day schedule.", "format": "functional, Mus musculus"}, "P388 [24]": {"tested_on": "P388", "assay": "Compound was evaluated in vivo for antitumor activity after intraperitoneal administration against P388 (1313) for median day of death at an optimal dose of 1 mg/kg/injection", "format": "functional, Mus musculus"}, "P388 [25]": {"tested_on": "P388", "assay": "Compound was evaluated in vivo for antitumor activity after intraperitoneal administration against P388/L-PAM(14) for change in body weight at an optimal dose of 0.2 mg/kg/injection at 1,2,3,4 day schedule.", "format": "functional, Mus musculus"}, "P388 [26]": {"tested_on": "P388", "assay": "Compound was evaluated in vivo for antitumor activity after intraperitoneal administration against P388/L-PAM(14) for % increase in life span at an optimal dose of 0.1 mg/kg/injection at 1,2,3,4 day schedule.", "format": "functional", "details": "Mus musculus, P388, ip"}, "P388 [27]": {"tested_on": "P388", "assay": "Compound was evaluated in vivo for antitumor activity after intraperitoneal administration against P388/L-PAM(14) for % increase in life span at an optimal dose of 0.25 mg/kg/injection at 1,4,7,11 day schedule.", "format": "functional", "details": "Mus musculus, P388, ip"}, "P388 [28]": {"tested_on": "P388", "assay": "Compound was evaluated in vivo for antitumor activity after intraperitoneal administration against P388 (1313) for tumor free survivors at an optimal dose of 0.4 mg/kg/injection", "format": "functional, Mus musculus"}, "P388 [29]": {"tested_on": "P388", "assay": "Compound was evaluated in vivo for antitumor activity after intraperitoneal administration against P388 (1313) for % increase in life span at an optimal dose of 1 mg/kg/injection", "format": "functional", "details": "Mus musculus, P388, ip"}, "[30]": {"assay": "Compound was evaluated in vivo for antitumor activity against mammary adenocarcinoma 16/C after injecting the compound intravenously for optimal dose", "format": "functional, Mus musculus", "in_short": "as §1"}}, "note": "Several values for one entry are separate records, joined by “and”; a condition that tells them apart may be missing. Equal values may be shown once."}
{"smiles": "CN(C)CCCNc1ncnc2c1C(=O)C(N1CC1)=C(N1CC1)C2=O", "values": [{"measurement": "T/C", "setting": "B16 [1]", "value": "41% and 78%"}, {"measurement": "Total dose", "setting": "B16 [2]", "value": 1.8, "unit": "mg/kg"}, {"measurement": "Optimal dose", "setting": "B16 [3]", "value": 0.2, "unit": "mg/kg"}, {"measurement": "Mortality", "setting": "L1210 [4]", "value": 20, "unit": "days"}, {"measurement": "Median day of death", "setting": "L1210 [5]", "value": 13}, {"measurement": "Median day of death", "setting": "L1210 [6]", "value": 14}, {"measurement": "Change in body weight", "setting": "L1210 [7]", "value": 2.7, "unit": "g mouse-1"}, {"measurement": "Change in body weight", "setting": "L1210 [8]", "value": 0.4, "unit": "g mouse-1"}, {"measurement": "Change in body weight", "setting": "L1210 [9]", "value": 0.4, "unit": "g mouse-1"}, {"measurement": "Median day of death", "setting": "L1210 [10]", "value": 14}, {"measurement": "Total dose", "setting": "L1210 [11]", "value": 0.4, "unit": "mg/kg"}, {"measurement": "Tumor burden", "setting": "[12]", "value": "7717 mg and 7748 mg"}, {"measurement": "Survivors", "setting": "L1210 [13]", "value": 0}, {"measurement": "ILS at 0.5 mg/kg", "setting": "L1210 [14]", "value": 27, "unit": "%"}, {"measurement": "ILS at 0.5 mg/kg", "setting": "L1210 [15]", "value": 27, "unit": "%"}, {"measurement": "Toxicity", "setting": "[16]", "value": 0}, {"measurement": "Mortality", "setting": "P388 [17]", "value": 19}, {"measurement": "Mortality", "setting": "P388 [18]", "value": 21, "unit": "days"}, {"measurement": "ILS at 0.75 mg/kg", "setting": "P388 [19]", "value": 19, "unit": "%"}, {"measurement": "Mortality", "setting": "P388 [20]", "value": 20, "unit": "days"}, {"measurement": "Total dose", "setting": "P388 [21]", "value": 1, "unit": "mg/kg"}, {"measurement": "Change in body weight", "setting": "P388 [22]", "value": 0.9, "unit": "g mouse-1"}, {"measurement": "g/mouse", "setting": "P388 [23]", "value": 0.9}, {"measurement": "Median day of death", "setting": "P388 [24]", "value": 19}, {"measurement": "Change of weight", "setting": "P388 [25]", "value": 1.7, "unit": "g mouse-1"}, {"measurement": "ILS at 0.1 mg/kg", "setting": "P388 [26]", "value": 0, "unit": "%"}, {"measurement": "ILS at 0.25 mg/kg", "setting": "P388 [27]", "value": 18, "unit": "%"}, {"measurement": "Survivors", "setting": "P388 [28]", "value": 1}, {"measurement": "ILS at 1 mg/kg", "setting": "P388 [29]", "value": 70, "unit": "%"}, {"measurement": "Optimal dose", "setting": "[30]", "value": "0.4 mg/kg and 0.2 mg/kg"}]}
